Results as given in publication PMC9290681 (British Journal of Pharmacology, 2020).
Blank lines part the entries; values can stand above or below the compound they belong to.

How the values were obtained:
TRPM3α1 [1] = molecular target: T1, TRPM3α1 (Mus musculus, UniProt J9SQF3); experiment: Calcium microfluorimetry, HEK293T cells transiently transfected with TRPM3α1; assay type: cell-based; conditions: for intracellular calcium response: PS 40 μM, Nif 50 μM, Clt 10 μM, CIM0216 1 μM, Fura-2; for calcium signal at high agonist concentrations: PS 50, 100 and 200 μM, Nif 100 and 200 μM
TRPM3α1 [2] = molecular target: T1, TRPM3α1; experiment: Whole-cell patch clamp, HEK293T cells expressing TRPM3α1; assay type: cell-based; conditions: for block of CIM0216-induced currents: CIM0216 1 μM, isosakuranetin 5 μM; for block of CIM0216-induced currents / block of clotrimazole-induced currents: diclofenac 100 μM, primidone 25 μM; for block of CIM0216-induced currents / block of clotrimazole-induced currents / whole-cell current increase: ±80 mV; for block of clotrimazole-induced currents: Clt 10 μM; for whole-cell current increase: Nif 50 μM
TRPM3α2 = TRPM3α2 (Mus musculus, UniProt J9SQF3); experiment: Whole-cell patch clamp, HEK293T cells expressing TRPM3α2; assay type: cell-based, murine; conditions: for block of CIM0216-induced currents: isosakuranetin 5 μM, diclofenac 100 μM, primidone 25 μM
TRPM3α1 Δ3a = experiment: Whole-cell patch clamp, deletion mutant TRPM3α1 Δ3a; assay type: cell-based, mouse; conditions: n=5
TRPM3α1 Δ3b = experiment: Whole-cell patch clamp, deletion mutant TRPM3α1 Δ3b; assay type: cell-based, mouse; conditions: n=5
TRPM3α1 Δ3c = experiment: Whole-cell patch clamp, deletion mutant TRPM3α1 Δ3c; assay type: cell-based, mouse; conditions: n=5
TRPM3α1 Δ3d = experiment: Whole-cell patch clamp, deletion mutant TRPM3α1 Δ3d; assay type: cell-based, mouse; conditions: for block of clotrimazole-activated currents: isosakuranetin 5 μM, diclofenac 100 μM, primidone 25 μM
TRPM3α1 Δ6b = TRPM3α1 Δ6b (Mus musculus, UniProt J9SQF3, DEL1071-1076); experiment: Whole-cell patch clamp, deletion mutant TRPM3α1 Δ6b; assay type: cell-based; conditions: for block of clotrimazole-activated currents: Clt 10 μM, isosakuranetin 5 μM, diclofenac 100 μM, primidone 25 μM
[3] = molecular target: TRPM3α2_D1064_A_P1065 (TRPM3α2 +1) (Mus musculus, UniProt J9SQF3, INS1087A); experiment: Whole-cell patch clamp, insertion mutant TRPM3α2 +1; assay type: cell-based; conditions: for block of clotrimazole-evoked currents / block of pregnenolone sulphate-induced currents: isosakuranetin 5 μM, diclofenac 100 μM, primidone 25 μM
[4] = tested on: short pore loop TRPM3α variants (α2–α6); assay type: cell-based, mouse; conditions: PS 40 μM, Nif 50 μM; all isoforms α2–α6
How it was run: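 HEK293T cells transiently transfected 48 h before imaging were loaded with Fura-2 AM for 20 min at 37°C. Ratios at 340/380 nm excitation were converted to absolute calcium by Grynkiewicz calibration. Response was taken as maximum minus basal during the stimulus. Only cells responding to a final ionomycin challenge were counted. At least three independent coverslips were used.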

[5] = molecular target: TRPM3α1 and TRPM3α2 co-expressed (Mus musculus, UniProt J9SQF3); experiment: Calcium microfluorimetry, HEK293 cells co-transfected with TRPM3α1 and TRPM3α2; assay type: cell-based; conditions: PS 40 μM, Clt 10 μM; TRPM3α2 cDNA 0.5 μg with TRPM3α1 cDNA 0, 1.5 and 3 μg
[6] = molecular target: T2, short pore loop TRPM3α isoforms (α2–α6) (Mus musculus, UniProt J9SQF3); experiment: Whole-cell patch clamp, HEK293T cells expressing short pore loop TRPM3α isoforms; assay type: cell-based; conditions: PS 40 μM, Clt 10 μM; ±80 mV
T2 sequence (J9SQF3 852-1200 limits assumed): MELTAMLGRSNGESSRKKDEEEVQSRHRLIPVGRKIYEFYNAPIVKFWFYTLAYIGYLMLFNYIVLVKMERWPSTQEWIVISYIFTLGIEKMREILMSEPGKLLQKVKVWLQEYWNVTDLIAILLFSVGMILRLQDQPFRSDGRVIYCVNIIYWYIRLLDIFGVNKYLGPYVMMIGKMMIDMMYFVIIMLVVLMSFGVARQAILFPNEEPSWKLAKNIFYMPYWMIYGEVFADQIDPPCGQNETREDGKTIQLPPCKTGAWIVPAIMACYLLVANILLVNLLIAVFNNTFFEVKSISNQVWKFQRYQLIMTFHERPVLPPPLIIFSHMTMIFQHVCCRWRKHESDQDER

TRPM3α1 A1077P (α1 A‐P) = TRPM3α1 A1077P (α1 A‐P) (Mus musculus, UniProt J9SQF3, A1077P); experiment: Whole-cell patch clamp, mutant TRPM3α1 A1077P; assay type: cell-based; conditions: PS 40 μM, n=6
TRPM3α1 Δ6a = TRPM3α1 Δ6a (Mus musculus, UniProt J9SQF3, DEL1065-1070); experiment: Whole-cell patch clamp, deletion mutant TRPM3α1 Δ6a; assay type: cell-based; conditions: PS 40 μM, n=4
TRPM3α1 Δ12 = TRPM3α1 Δ12 (Mus musculus, UniProt J9SQF3, DEL1065-1076); experiment: Whole-cell patch clamp, deletion mutant TRPM3α1 Δ12; assay type: cell-based; conditions: PS 40 μM, n=6
TRPM3α2 +5 = TRPM3α2 +5 (Mus musculus, UniProt J9SQF3, INS1087AAAAA); experiment: Whole-cell patch clamp, insertion mutant TRPM3α2 +5; assay type: cell-based; conditions: PS 40 μM, n=4
TRPM3α2 +4 = TRPM3α2 +4 (Mus musculus, UniProt J9SQF3, INS1087AAAA); experiment: Whole-cell patch clamp, insertion mutant TRPM3α2 +4; assay type: cell-based; conditions: PS 40 μM, n=6
TRPM3α2 +3 = TRPM3α2 +3 (Mus musculus, UniProt J9SQF3, INS1087AAA); experiment: Whole-cell patch clamp, insertion mutant TRPM3α2 +3; assay type: cell-based; conditions: PS 40 μM, n=5
[7] = molecular target: TRPM3α2 D1064_AA_P1065 (TRPM3α2 +2) (Mus musculus, UniProt J9SQF3, INS1087AA); experiment: Whole-cell patch clamp, insertion mutant TRPM3α2 +2; assay type: cell-based; conditions: PS 40 μM, n=4

SMILES: Clc1ccccc1C(c1ccccc1)(c1ccccc1)n1ccnc1 [clotrimazole, Clotrimazole]
Clt +80 mV ΔI density (TRPM3α1 Δ3a; Clt 10 μM, +80 mV): 430.6 ± 74.8 pA/pF
Clt −80 mV ΔI density (TRPM3α1 Δ3a; Clt 10 μM, −80 mV): −355.3 ± 55.5 pA/pF
Clt +80 mV ΔI density (TRPM3α1 Δ3b; Clt 10 μM, +80 mV): 149.2 ± 21.2 pA/pF
Clt −80 mV ΔI density (TRPM3α1 Δ3b; Clt 10 μM, −80 mV): −122.8 ± 13.9 pA/pF
Clt +80 mV ΔI density (TRPM3α1 Δ3c; Clt 10 μM, +80 mV): 242.5 ± 17.2 pA/pF
Clt −80 mV ΔI density (TRPM3α1 Δ3c; Clt 10 μM, −80 mV): −225.3 ± 13.8 pA/pF
Clt +80 mV ΔI density (TRPM3α1 Δ3d; Clt 10 μM, +80 mV, n=5): 269.2 ± 55.2 pA/pF
Clt −80 mV ΔI density (TRPM3α1 Δ3d; Clt 10 μM, −80 mV, n=5): −259.7 ± 53.1 pA/pF

SMILES: O=C(O)Cc1ccccc1Nc1c(Cl)cccc1Cl [diclofenac, Diclofenac]
block of CIM0216-induced currents (TRPM3α1 [2]): full block
block of clotrimazole-induced currents (TRPM3α1 [2]): only partially blocked
block of CIM0216-induced currents (TRPM3α2; CIM0216 1 μM, ±80 mV): full block
block of clotrimazole-activated currents (TRPM3α1 Δ3d; Clt 10 μM): only a partial block
block of clotrimazole-activated currents (TRPM3α1 Δ6b): only a partial block
block of clotrimazole-evoked currents [3]: ineffective
block of pregnenolone sulphate-induced currents [3]: fully block

SMILES: CCC1(c2ccccc2)C(=O)NCNC1=O [primidone, Primidone]
block of CIM0216-induced currents (TRPM3α1 [2]): full block
block of clotrimazole-induced currents (TRPM3α1 [2]): only partially blocked
block of CIM0216-induced currents (TRPM3α2; CIM0216 1 μM, ±80 mV): full block
block of clotrimazole-activated currents (TRPM3α1 Δ3d; Clt 10 μM): only a partial block
block of clotrimazole-activated currents (TRPM3α1 Δ6b): only a partial block
block of clotrimazole-evoked currents [3]: ineffective
block of pregnenolone sulphate-induced currents [3]: fully block

More lines, main results first:

EC50 (TRPM3α1 [2]; read-out: EC50 of current activation, CIM0216, outwardly rectifying currents): 570 ± 50 nM
SMILES: Cc1cc(NC(=O)C(c2ccccc2)N2CCCc3ccccc32)no1 (stereo not drawn) [CIM0216]
intracellular calcium response (TRPM3α1 [1]): sizable increases in intracellular calcium
whole-cell current increase (TRPM3α2; CIM0216 1 μM, ±80 mV): robust increase in both inward and outward currents

whole-cell current increase (TRPM3α1 [2]; PS 40 μM): without effect
SMILES: COC(=O)C1=C(C)NC(C)=C(C(=O)OC)C1c1ccccc1[N+](=O)[O-] [nifedipine, Nifedipine]
intracellular calcium response (TRPM3α1 [1]): did not induce any detectable calcium rise
calcium signal at high agonist concentrations (TRPM3α1 [1]): did not induce any detectable calcium signal
intracellular calcium response [4]: robust calcium responses

calcium increase in co-expressing cells versus TRPM3α2 alone [5]: significantly reduced
inhibition of clotrimazole-activated currents by co-application (TRPM3α1 [2]; PS 40 μM on Clt 10 μM currents, at +80 mV): 10.5 ± 5.1%
PS +80 mV ΔI density (TRPM3α1 [2]; PS 40 μM, +80 mV, n=5): −1.0 ± 0.85 pA/pF
PS −80 mV ΔI density (TRPM3α1 [2]; PS 40 μM, −80 mV, n=5): 0.2 ± 0.1 pA/pF
PS +80 mV ΔI density (TRPM3α2; PS 40 μM, +80 mV, n=11): 38.1 ± 12.9 pA/pF
PS −80 mV ΔI density (TRPM3α2; PS 40 μM, −80 mV, n=11): −1.9 ± 0.5 pA/pF
whole-cell current increase [6]: robust current increases
PS +80 mV ΔI density (TRPM3α1 A1077P (α1 A‐P); +80 mV): −0.4 ± 0.6 pA/pF
PS −80 mV ΔI density (TRPM3α1 A1077P (α1 A‐P); −80 mV): −0.1 ± 0.3 pA/pF
PS +80 mV ΔI density (TRPM3α1 Δ6a; +80 mV): 0.25 ± 0.2 pA/pF
PS −80 mV ΔI density (TRPM3α1 Δ6a; −80 mV): −0.05 ± 0.3 pA/pF
PS +80 mV ΔI density (TRPM3α1 Δ6b; PS 40 μM, +80 mV, n=5): 0.3 ± 0.1 pA/pF
PS −80 mV ΔI density (TRPM3α1 Δ6b; PS 40 μM, −80 mV, n=5): −0.2 ± 0.02 pA/pF
PS +80 mV ΔI density (TRPM3α1 Δ12; +80 mV): 35.6 ± 13.9 pA/pF
PS −80 mV ΔI density (TRPM3α1 Δ12; −80 mV): −3.8 ± 1.7 pA/pF
PS +80 mV ΔI density (TRPM3α2 +5; +80 mV): 1.2 ± 0.6 pA/pF
PS −80 mV ΔI density (TRPM3α2 +5; −80 mV): −0.1 ± 0.1 pA/pF
PS +80 mV ΔI density (TRPM3α2 +4; +80 mV): 1.1 ± 0.4 pA/pF
PS −80 mV ΔI density (TRPM3α2 +4; −80 mV): −0.3 ± 0.2 pA/pF
PS +80 mV ΔI density (TRPM3α2 +3; +80 mV): 7.8 ± 2.0 pA/pF
PS −80 mV ΔI density (TRPM3α2 +3; −80 mV): −1.3 ± 0.4 pA/pF
PS +80 mV ΔI density ([7]; +80 mV): 1.2 ± 0.6 pA/pF
PS −80 mV ΔI density ([7]; −80 mV): −0.1 ± 0.2 pA/pF
PS +80 mV ΔI density ([3]; PS 40 μM, +80 mV, n=4): 45.2 ± 18.6 pA/pF
PS −80 mV ΔI density ([3]; PS 40 μM, −80 mV, n=4): −2.2 ± 0.6 pA/pF
SMILES: CC(=O)[C@H]1CC[C@H]2[C@@H]3CC=C4C[C@@H](OS(=O)(=O)[O-])CC[C@]4(C)[C@H]3CC[C@]12C.[Na+] [pregnenolone sulphate, Pregnenolone sulphate sodium salt]
intracellular calcium response (TRPM3α1 [1]): did not induce any detectable calcium rise
calcium signal at high agonist concentrations (TRPM3α1 [1]): did not induce any detectable calcium signal
intracellular calcium response [4]: robust calcium responses
whole-cell current increase (TRPM3α1 [2]; PS 40 μM): did not evoke any increase in current amplitude
PS +80 mV ΔI density (TRPM3α1 Δ3a; PS 40 μM, +80 mV): 0.01 ± 0.2 pA/pF
PS −80 mV ΔI density (TRPM3α1 Δ3a; PS 40 μM, −80 mV): 0.3 ± 0.3 pA/pF
PS +80 mV ΔI density (TRPM3α1 Δ3b; PS 40 μM, +80 mV): −0.5 ± 0.4 pA/pF
PS −80 mV ΔI density (TRPM3α1 Δ3b; PS 40 μM, −80 mV): 0.1 ± 0.04 pA/pF
PS +80 mV ΔI density (TRPM3α1 Δ3c; PS 40 μM, +80 mV): −0.1 ± 0.1 pA/pF
PS −80 mV ΔI density (TRPM3α1 Δ3c; PS 40 μM, −80 mV): 0.2 ± 0.1 pA/pF
PS +80 mV ΔI density (TRPM3α1 Δ3d; PS 40 μM, +80 mV, n=5): 0.04 ± 0.3 pA/pF
PS −80 mV ΔI density (TRPM3α1 Δ3d; PS 40 μM, −80 mV, n=5): 0.01 ± 0.04 pA/pF
